# Screening data as filed in PubChem.
# NR2E3 ag-1 = activates human NR2E3 receptor; Q9Y5X4; CHO-S Gal4-NCOR/VP16-NR2E3 two-hybrid, luciferase; inhibition of corepressor binding, % at 3.98 µM; 360,000 tested, 0.35% active;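 active means inhibition above the mean of all tested compounds plus 3 SD, cut at about 70% in these data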;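 further: 0% = DMSO with NR2E3 transfected cells and 100% = cells lacking NR2E3 construct; higher means lower luciferase signal from less NR2E3 corepressor binding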
# Target sequence (Q9Y5X4 whole entry, looked up, the tested form may be a part): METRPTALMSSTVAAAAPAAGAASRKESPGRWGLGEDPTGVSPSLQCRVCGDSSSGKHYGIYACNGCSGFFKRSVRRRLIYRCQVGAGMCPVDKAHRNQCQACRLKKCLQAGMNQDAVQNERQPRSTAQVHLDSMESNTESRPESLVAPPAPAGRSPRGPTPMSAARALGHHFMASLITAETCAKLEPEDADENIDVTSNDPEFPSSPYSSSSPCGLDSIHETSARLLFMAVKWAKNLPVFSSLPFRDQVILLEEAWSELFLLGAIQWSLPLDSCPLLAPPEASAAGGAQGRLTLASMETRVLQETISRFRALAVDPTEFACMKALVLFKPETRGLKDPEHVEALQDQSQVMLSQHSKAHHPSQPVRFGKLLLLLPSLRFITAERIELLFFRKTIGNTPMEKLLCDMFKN
# 697 NFkB inh = lowers PMA/ionomycin-induced NF-kB signal in 697 B cells; inhibition, % at 4 µM; 697 B-cell NF-kB luciferase reporter, 16 h; 330,000 tested, 0.33% active; in the data active means inhibition above about 35%
# NR2E3 ag-2 = activates human photoreceptor nuclear receptor NR2E3; GST-NR2E3/biotin-RetCOR TR-FRET, 1536-well; inhibition of corepressor binding, % at 4.78 µM; 320,000 tested, 0.12% active;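 active means percent inhibition above the cutoff of mean plus 3 SD of all tested compounds, set per screening campaign, cut at about 20% in these data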;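 further: 0% = DMSO wells and 100% = biotin wells as full block of FRET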
#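 System: GST-NR2E3 and biotin-RetCOR proteins; probe or stimulus: 7 nM biotin-RetCOR; doses: compound at 4.8 µM, single dose; schedule: Compound–protein incubation for 5 h at 4 °C; detection: time-resolved FRET; read-out: percent inhibition; controls: biotin wells as high control, 0.6% DMSO wells as low control; format: 1536-well plates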
# Jurkat NFkB inh = inhibitors of the PMA/ionomycin-induced NF-kB reporter in Jurkat cells | PMA/ionomycin-induced NF-kB luciferase reporter, luminescence | inhibition, % at 4 µM | 330,000 tested, 0.53% active | AID 435003; in the data active means inhibition above about 50%
# MPTP inh = inhibitors of mitochondrial permeability transition pore. isolated mouse mitochondria, Ca2+ swelling absorbance, 30 min. inhibition, % at 10 µM. 360,000 tested, 1.4% active. AID 602449;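 active means inhibition of 50% or more, scaled per plate between neutral and stimulator controls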;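 further: 0% = DMSO wells given calcium and 100% = 1 mM EGTA wells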
# aDG glyco up = alpha-DG glycosylation activation; Pro5-aDG cells, alpha-DG glycosylation AlphaScreen (IIH6); 0% Pro5, 100% B10-LARGE cell signal; activation, % at 10 µM; 360,000 tested, 0.22% active; AID 624168;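 active means activation of at least 8% versus controls, or a plate z-score of at least 8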;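 further: Pro5 are CHO cells carrying HIG-tagged alpha-DG that lacks glycosylation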
# NR2E3 ag conf = NR2E3 agonism confirmed in two-hybrid assay. shares compounds with NR2E3 ag-1. CHO-S mammalian two-hybrid NR2E3-NCOR, luciferase luminescence. inhibition, % at 3.98 µM. 2,300 tested, 51% active;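 active means average inhibition above a cutoff equal to the mean inhibition of all tested compounds plus one SD, cut at about 70% in these data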;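 further: 0% = DMSO in NR2E3 cells and 100% = DMSO in cells lacking NR2E3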
# VP16 counter = counter-screen for NR2E3 agonists: GAL4-VP16 reporter inhibitors; AID 624379; inhibition, % at 3.98 µM; 2,300 tested, 29% active; CHO-S GAL4-VP16 luciferase reporter, luminescence; shares compounds with NR2E3 ag-1;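 active means mean inhibition above a cutoff equal to the average over all tested compounds plus one standard deviation, cut at about 70% in these data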;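 further: luciferase from a UAS reporter driven by GAL4-VP16 transactivation; 0% = DMSO with VP16-transfected cells and 100% = DMSO with cells lacking VP16; higher means less reporter light so more repression of VP16 activity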
# Rh123 counter = Rhodamine 123 counter-screen of mitochondrial pore hits; shares compounds with MPTP inh; isolated mitochondria, membrane potential, Rhodamine 123 fluorescence; inhibition, % at 10 µM; 5,000 tested, 78% active; AID 624504; in the data active means inhibition above about 22%;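 further: 0% = DMSO vehicle and 100% = positive control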
# An asterisk follows results filed as active; nt = not tested or not shown. Compounds with a hit are over-represented: about 2.4% of the library has one in this group of screens.
SMILES,NR2E3 ag-1,697 NFkB inh,NR2E3 ag-2,Jurkat NFkB inh,MPTP inh,aDG glyco up,NR2E3 ag conf,VP16 counter,Rh123 counter
CCOc1ccc(S(=O)(=O)NCCC(=O)N(C)Cc2cccs2)cc1,-3,15,3,1,-1,0,nt,nt,nt
O=C(NC(c1cccnc1)C(F)(F)F)c1cc(COc2ccc3c(c2)CCCC3)on1 (stereo unspecified),96*,-100,0,-15,100*,1,97*,79*,86*
COc1cccc(C(C)(O)c2nc(-c3cc4ccccc4o3)cs2)c1 (stereo unspecified),79*,nt,nt,nt,88*,0,93*,72*,96*
CCN(CC)S(=O)(=O)c1ccc(Cl)c(C(=O)Nc2ccc(Cl)cc2[N+](=O)[O-])c1,58,-5,5,5,91*,3,70*,67,92*
CCCCCC(=O)N/N=C(\C)c1ccccn1,-17,-4,4,1,-3,1,nt,nt,nt
O=S(=O)(c1ccc2c(c1)C(O)c1ccccc1CC2)C(F)(F)F (stereo unspecified),56,-7,0,8,90*,0,57,53,92*
COc1ccc(NC(=O)C2Cc3c(-c4ccc(Cl)cc4)ccnc3O2)cc1OC (stereo unspecified),78*,nt,nt,nt,70*,1,82*,65,80*
CSc1nc(N)nc2c1ncn2CC(=O)N1CCN(Cc2c(C)cc(C)cc2C)CC1,80*,26,nt,34,86*,1,62,68,77*
Cc1cc(C)c(C)c(S(=O)(=O)N2CCN(c3ncnc4ccccc34)CC2)c1C,62,-31,1,20,76*,2,89*,68,104*
O=C(NC1CC1)c1ccc(NS(=O)(=O)c2ccc(F)cc2)cc1,-20,17,1,-8,-1,0,nt,nt,nt
CCC(=O)Nc1nnc(S(=O)(=O)N(C)c2cc(C)cc(C)c2)s1,-7,8,nt,3,0,0,nt,nt,nt
Cc1ccc(NC(=O)C2CCN(S(=O)(=O)c3ccc4c(c3)NC(=O)C(C)S4)CC2)cc1C (stereo unspecified),74*,12,0,12,98*,2,93*,73*,89*
CCOC(=O)c1c(-c2ccccc2)csc1NC(=O)CSc1nc(C)cc(C)n1,-23,-3,1,32,12,1,nt,nt,nt
O=C(O)CCC(=O)Nc1ccc(Br)cc1C(=O)c1ccc(Cl)cc1,-3,16,1,4,1,0,nt,nt,nt
Cn1c(=O)c2c(ncn2Cc2nnc(N)s2)n(C)c1=O,-5,3,0,-23,-2,0,nt,nt,nt
O=C(c1ccccc1F)N1CCC2CC1c1cc(N3CCCCC3)ccc12 (stereo unspecified),-15,nt,nt,nt,-2,0,nt,nt,nt
CC(Oc1ccc(Br)cc1)C(=O)Nc1nc(-c2ccccn2)cs1 (stereo unspecified),76*,1,-3,4,-1,3,19,13,nt
CCN1/C(=C/c2ccc3cc(C)ccc3[n+]2CC)Sc2cc(C)ccc21,90*,nt,nt,nt,98*,2,100*,85*,103*
CC(C)(C)OC(=O)NCC1CCC(C(=O)NC[C@H](CC(=O)O)c2ccc(Cl)cc2)CC1 (stereo partly specified),-33,-11,0,-17,1,0,nt,nt,nt
Cc1c(C(=O)N2CCCCC2)oc2ccc(S(=O)(=O)N3CC(C)CC(C)C3)cc12 (stereo unspecified),77*,-48,-6,24,83*,4,73*,63,44*
Cc1ccc(S(=O)(=O)N2CCN(c3ncnc4sccc34)CC2)cc1,103*,-43,0,30,82*,2,94*,83*,85*
Cc1ccc([C@@H]2CC=C(C(=O)O)[C@H](c3ccc(Br)cc3)N2S(=O)(=O)c2ccccc2C)cc1,64,17,nt,9,1,0,16,3,nt
Cc1sc2ncnc(NCc3cccs3)c2c1C,78*,-25,3,42,92*,5,96*,81*,92*
Cc1cc(Nc2nc3ccccc3[nH]c2=O)n(-c2ccccc2)n1,52,-80,-1,25,2,0,40,22,nt
CC(=O)N1CCSc2ccc(S(=O)(=O)NCc3ccc(F)cc3)cc21,-21,-12,-2,9,0,0,nt,nt,nt
SMILES,NR2E3 ag-1,697 NFkB inh,NR2E3 ag-2,Jurkat NFkB inh,MPTP inh,aDG glyco up,NR2E3 ag conf,VP16 counter,Rh123 counter
CCC(Sc1nc(C)cc(=O)[nH]1)C(=O)Nc1sc2c(c1C#N)CCCC2 (stereo unspecified),88*,3,1,-2,58*,0,76*,53,69*
CCc1ccc(NC(=O)c2ccc(F)c(S(=O)(=O)NCC3COc4ccccc4O3)c2)cc1 (stereo unspecified),57,-36,-1,9,84*,4,55,46,78*
COc1ccc(NC(=O)C(C)N2c3cccc4cccc(c34)S2(=O)=O)cc1OC (stereo unspecified),63,-3,1,16,3,1,66,48,nt
COc1cc(OC)c(NC(=S)Nc2cccc(C(C)=O)c2)cc1Cl,17,-1,-3,5,4,0,nt,nt,nt
CCOC(=O)C1=C(C)Nc2ncnn2C1/C=C/c1ccccc1 (stereo unspecified),5,6,-7,5,-1,0,nt,nt,nt
COc1ccccc1Oc1ccc2c(c1)C(=O)N(c1cccc(O)c1)C2=O,-58,-26,3,-4,6,0,nt,nt,nt
C=CCC1(CC=C)CCCN1C(=O)c1cc(COc2ccc(C)nc2)on1,99*,3,0,43,99*,2,97*,80*,90*
CC(=NNC(=S)Nc1cccc(Cl)c1)c1ccccn1,95*,nt,nt,nt,0,-1,-65,-15,nt
CC(=N\Nc1ccc(Cl)cc1)/C(=N/O)C(=O)Nc1ccccc1,-4,16,4,2,2,1,nt,nt,nt
O=[N+]([O-])c1ccc(Oc2ccc(S(=O)(=O)Nc3ccccc3)cc2)cc1,58,-27,0,2,69*,2,99*,79*,85*
Cc1cccc(NC(=O)C2C(c3ccccc3)C2(Cl)Cl)c1 (stereo unspecified),-17,1,1,2,15,0,nt,nt,nt
CC(=O)NS(=O)(=O)c1ccc(NC(=O)c2ccc(NC(=O)c3cccs3)cc2)cc1,-16,16,-1,0,-1,1,nt,nt,nt
O=c1c(Br)ccc(Br)cc1Br,71*,nt,nt,nt,-2,0,100*,46,nt
O=[N+]([O-])c1ccc(NS(=O)(=O)c2ccc(Cl)c(Cl)c2)cc1,101*,nt,nt,nt,86*,1,99*,91*,102*
Fc1ccc(Nc2nc(NCc3cccs3)nc3ccsc23)cc1,23,nt,nt,nt,3,2,nt,nt,nt
